From ChEMBL document CHEMBL4680236, “Design, synthesis and structure-activity relationships of novel 15-membered macrolides: Quinolone/quinoline-containing sidechains tethered to the C-6 position of azithromycin acylides” (Eur J Med Chem, 2020)
Values after ≈ are worked out from the molar mass of the structure shown.

Columns and labels:
Type in all cases: functional
Haemophilus influenzae [1] = assay: Antibacterial activity against azithromycin-susceptible Haemophilus influenzae ATCC 49247 assessed as reduction in microbial growth
Streptococcus pneumoniae [2] = assay: Antibacterial activity against MLSB-resistant Streptococcus pneumoniae 07P390 harboring ermB gene assessed as reduction in microbial growth
Streptococcus pneumoniae [3] = assay: Antibacterial activity against penicillin-susceptible Streptococcus pneumoniae PU09 harboring mef gene assessed as reduction in microbial growth
Streptococcus pyogenes [4] = assay: Bactericidal activity against MLSB-resistant Streptococcus pyogenes 12-206 harboring ermA gene
Procedure, shortened: (§1)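 Bacteria were exposed to 1- to 8-fold their MIC of test sample, then transferred to fresh culture medium without antibacterial compound and incubated for the required time. Colonies were then counted. MBC is the lowest concentration giving a reduction in colony number of >3 Log₁₀.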

Streptococcus pneumoniae [5] = assay: Bactericidal activity against Erythromycin-susceptible Streptococcus pneumoniae ATCC 49619
Procedure, shortened: (§2)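 Bacteria were exposed to 1- to 8-fold MIC of the sample, then transferred to fresh medium without antibacterial. After further incubation, colonies were counted. MBC was taken as the lowest concentration giving a >3 log10 reduction in colony number.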

Streptococcus pneumoniae [6] = assay: Ratio of MBC to MIC against MLSB-resistant Streptococcus pneumoniae 07P390 harboring ermB
Streptococcus pneumoniae [7] = assay: Ratio of MBC to MIC against Erythromycin-susceptible Streptococcus pneumoniae ATCC 49619
Haemophilus influenzae [8] = assay: Bactericidal activity against azithromycin-susceptible Haemophilus influenzae ATCC 49247; procedure, shortened: as §2
Streptococcus pneumoniae [9] = assay: Bactericidal activity against penicillin-susceptible Streptococcus pneumoniae PU09 harboring mef gene; procedure, shortened: as §1
Streptococcus pneumoniae [10] = assay: Ratio of MBC to MIC against penicillin-susceptible Streptococcus pneumoniae PU09
Staphylococcus aureus [11] = assay: Bactericidal activity against MLSB/methicillin-resistant Staphylococcus aureus 15B196; procedure, shortened: as §1
Staphylococcus aureus [12] = assay: Antibacterial activity against MLSB/methicillin/ciprofloxacin-resistant Staphylococcus aureus PU32 harboring ermA gene assessed as reduction in microbial growth
Haemophilus influenzae [13] = assay: Ratio of MBC to MIC against azithromycin-susceptible Haemophilus influenzae ATCC 49247
Streptococcus pneumoniae [14] = assay: Antibacterial activity against Erythromycin-susceptible Streptococcus pneumoniae ATCC 49619 assessed as reduction in microbial growth
Streptococcus pneumoniae [15] = assay: Bactericidal activity against MLSB-resistant Streptococcus pneumoniae 07P390 harboring ermB gene assessed as reduction in microbial growth; procedure, shortened: as §1
Streptococcus pyogenes [16] = assay: Antibacterial activity against MLSB-resistant Streptococcus pyogenes 12-206 harboring ermA gene assessed as reduction in microbial growth
Streptococcus pyogenes [17] = assay: Ratio of MBC to MIC against MLSB-resistant Streptococcus pyogenes 12-206 harboring ermA gene
Staphylococcus aureus [18] = assay: Bactericidal activity against MLSB/methicillin/ciprofloxacin-resistant Staphylococcus aureus PU32 harboring ermA gene; procedure, shortened: as §1
Staphylococcus aureus [19] = assay: Antibacterial activity against MLSB/methicillin-resistant Staphylococcus aureus 15B196 assessed as reduction in microbial growth
Staphylococcus aureus [20] = assay: Ratio of MBC to MIC against MLSB/methicillin/ciprofloxacin-resistant Staphylococcus aureus PU32 harboring ermA gene
Staphylococcus aureus [21] = assay: Antibacterial activity against MLSB/methicillin/ciprofloxacin-resistant Staphylococcus aureus PU32 harboring ermA gene assessed as reduction in microbial growth relative to ciprofloxacin
Staphylococcus aureus [22] = assay: Antibacterial activity against MLSB/methicillin-resistant Staphylococcus aureus 15B196 assessed as reduction in microbial growth relative to ciprofloxacin
Haemophilus influenzae [23] = assay: Antibacterial activity against azithromycin-susceptible Haemophilus influenzae ATCC 49247 assessed as reduction in microbial growth relative to ciprofloxacin

Row | SMILES | MIC (Haemophilus influenzae [1]) [µg/mL] | MIC (Streptococcus pneumoniae [2]) [µg/mL] | MIC (Streptococcus pneumoniae [3]) [µg/mL] | MBC (Streptococcus pyogenes [4]) [µg/mL] | MBC (Streptococcus pneumoniae [5]) [µg/mL] | Ratio (Streptococcus pneumoniae [6]) | Ratio (Streptococcus pneumoniae [7]) | MBC (Haemophilus influenzae [8]) [µg/mL] | MBC (Streptococcus pneumoniae [9]) [µg/mL] | Ratio (Streptococcus pneumoniae [10]) | MBC (Staphylococcus aureus [11]) [µg/mL] | MIC (Staphylococcus aureus [12]) [µg/mL] | Ratio (Haemophilus influenzae [13]) | MIC (Streptococcus pneumoniae [14]) [µg/mL] | MBC (Streptococcus pneumoniae [15]) [µg/mL] | MIC (Streptococcus pyogenes [16]) [µg/mL] | Ratio (Streptococcus pyogenes [17]) | MBC (Staphylococcus aureus [18]) [µg/mL] | MIC (Staphylococcus aureus [19]) [µg/mL] | Ratio (Staphylococcus aureus [20]) | further results
1 | CC[C@H]1OC(=O)[C@H](C)[C@@H](OC(=O)Cc2cccnc2)[C@H](C)[C@@H](O[C@@H]2O[C@H](C)C[C@H](N(C)C)[C@H]2O)[C@](C)(OC(=O)CCNCCC#Cc2ccc3c(c2)c(=O)c(C(=O)O)cn3C2CC2)C[C@@H](C)CN(C)[C@H](C)[C@H]2OC(=O)O[C@@]21C | 32 | 64 | 4 | 64 (≈ 58.9 µM) | 8 (≈ 7.36 µM) | 2 | 4 | 64 (≈ 58.9 µM) | 16 (≈ 14.7 µM) | 4 | > 256 | 128 | 2 | 2 | 128 | 64 | 1 | > 256 | 256 |  | 
2 | CC[C@H]1OC(=O)[C@H](C)[C@@H](OC(=O)Cc2ccccn2)[C@H](C)[C@@H](O[C@@H]2O[C@H](C)C[C@H](N(C)C)[C@H]2O)[C@](C)(OC(=O)CCNCCCCc2cnc3ccccc3c2)C[C@@H](C)CN(C)[C@H](C)[C@@H](O)[C@]1(C)O | 16 | 8 | 4 |  | 0.5 (≈ 0.519 µM) | 4 | 2 | 32 (≈ 33.2 µM) | 4 (≈ 4.15 µM) | 1 | > 256 | 4 | 2 | 0.25 | 32 |  |  | 16 (≈ 16.6 µM) | 256 | 4 | 
3 | CC[C@H]1OC(=O)[C@H](C)[C@@H](O[C@H]2C[C@@](C)(OC)[C@@H](O)[C@H](C)O2)[C@H](C)[C@@H](O[C@@H]2O[C@H](C)C[C@H](N(C)C)[C@H]2O)[C@](C)(OC)C[C@@H](C)C(=O)[C@H](C)[C@@H](O)[C@]1(C)O [CLARITHROMYCIN] | 16 | > 256 | 8 |  |  |  |  |  |  |  |  | 64 |  |  |  | > 256 |  |  | ≥ 16 |  | fold change (FC) (Staphylococcus aureus [21]): 0.11; fold change (FC) (Staphylococcus aureus [22]): >57; fold change (FC) (Haemophilus influenzae [23]): 1768
4 | CC[C@H]1OC(=O)[C@H](C)[C@@H](OC(=O)Cc2ccccn2)[C@H](C)[C@@H](O[C@@H]2O[C@H](C)C[C@H](N(C)C)[C@H]2O)[C@](C)(OC(=O)CCNC/C=C/c2cnc3ccccc3c2)C[C@@H](C)CN(C)[C@H](C)[C@@H](O)[C@]1(C)O | 8 | 1 | 2 |  | 0.25 (≈ 0.264 µM) | >8 | 2 | 16 (≈ 16.9 µM) | 2 (≈ 2.11 µM) | 1 |  | 2 | 2 | 0.125 | > 8 |  |  | > 16 | > 256 | >8 | 
5 | CC[C@H]1OC(=O)[C@H](C)[C@@H](OC(=O)Cc2ccccn2)[C@H](C)[C@@H](O[C@@H]2O[C@H](C)C[C@H](N(C)C)[C@H]2O)[C@](C)(OC(=O)CCNCCNc2cc3c(=O)c(C(=O)O)cn(C4CC4)c3cc2Cl)C[C@@H](C)CN(C)[C@H](C)[C@@H](O)[C@]1(C)O | 16 | 1 | 4 |  | 0.25 (≈ 0.23 µM) | >8 | 1 | 32 (≈ 29.5 µM) | 4 (≈ 3.68 µM) | 1 |  | 8 | 2 | 0.25 | > 8 |  |  | > 64 | > 256 | >8 | 
6 | CC[C@H]1OC(=O)[C@H](C)[C@@H](OC(=O)Cc2ccccn2)[C@H](C)[C@@H](O[C@@H]2O[C@H](C)C[C@H](N(C)C)[C@H]2O)[C@](C)(OC(=O)CCNCCC#Cc2ccc3ncccc3c2)C[C@@H](C)CN(C)[C@H](C)[C@@H](O)[C@]1(C)O | 4 | 32 | 0.5 | > 16 | 0.03 (≈ 0.0312 µM) |  | 1 | 8 (≈ 8.33 µM) | 1 (≈ 1.04 µM) | 2 | > 256 | 4 | 2 | 0.03 | 64 | 2 | >8 | > 32 | > 256 | >8 | fold change (FC) (Staphylococcus aureus [21]): 0.0054; fold change (FC) (Staphylococcus aureus [22]): >44; fold change (FC) (Haemophilus influenzae [23]): 344
7 | CC[C@H]1OC(=O)[C@H](C)[C@@H](OC(=O)Cc2ccccn2)[C@H](C)[C@@H](O[C@@H]2O[C@H](C)C[C@H](N(C)C)[C@H]2O)[C@](C)(OC(=O)CCNCCCc2cnc3ccccc3c2)C[C@@H](C)CN(C)[C@H](C)[C@@H](O)[C@]1(C)O | 16 | 2 | 2 |  | 0.062 (≈ 0.0652 µM) | 8 | 1 | 16 (≈ 16.8 µM) | 4 (≈ 4.21 µM) | 2 |  | 4 | 1 | 0.062 | 16 |  |  | 32 (≈ 33.7 µM) | > 256 | 8 | 
8 | CC[C@H]1OC(=O)[C@H](C)[C@@H](OC(=O)Cc2ccccn2)[C@H](C)[C@@H](O[C@@H]2O[C@H](C)C[C@H](N(C)C)[C@H]2O)[C@](C)(OC(=O)CCNCCC#Cc2ccc3c(c2)c(=O)c(C(=O)O)cn3C2CC2)C[C@@H](C)CN(C)[C@H](C)[C@H]2OC(=O)O[C@@]21C | 64 | 64 | 4 | 64 (≈ 58.9 µM) | 1 (≈ 0.921 µM) |  | 1 | 128 (≈ 118 µM) | 8 (≈ 7.36 µM) | 2 | > 256 | 64 | 2 | 1 | 64 | 32 | 2 | > 256 | > 256 | >4 | 
9 | CC[C@H]1OC(=O)[C@H](C)[C@@H](OC(=O)Cc2ccccn2)[C@H](C)[C@@H](O[C@@H]2O[C@H](C)C[C@H](N(C)C)[C@H]2O)[C@](C)(OC(=O)CCNCCC#Cc2ccc3[nH]ccc(=O)c3c2)C[C@@H](C)CN(C)[C@H](C)[C@@H](O)[C@]1(C)O | 64 | 256 | 2 | > 16 | 0.25 (≈ 0.256 µM) |  | 1 | 128 (≈ 131 µM) | 4 (≈ 4.1 µM) | 2 | > 256 | 16 | 2 | 0.25 | > 256 | 2 | >8 | > 128 | > 256 | >8 | 
10 | CC[C@H]1OC(=O)[C@H](C)[C@@H](OC(=O)Cc2ccccn2)[C@H](C)[C@@H](O[C@@H]2O[C@H](C)C[C@H](N(C)C)[C@H]2O)[C@](C)(OC(=O)CCNCCC#Cc2ccc3c(c2)c(=O)c(C(=O)O)cn3C2CC2)C[C@@H](C)CN(C)[C@H](C)[C@@H](O)[C@]1(C)O | 32 | 64 | 2 | 128 (≈ 121 µM) | 0.5 (≈ 0.472 µM) | 4 | 2 | 64 (≈ 60.4 µM) | 4 (≈ 3.77 µM) | 2 | > 256 | 128 | 2 | 0.25 | 256 | 16 | 8 | > 256 | > 256 |  | 
11 | CC[C@H]1OC(=O)[C@H](C)[C@@H](OC(=O)Cc2ccccn2)[C@H](C)[C@@H](O[C@@H]2O[C@H](C)C[C@H](N(C)C)[C@H]2O)[C@](C)(OC(=O)CCNCC#Cc2cnc3ccccc3c2)C[C@@H](C)CN(C)[C@H](C)[C@@H](O)[C@]1(C)O | 4 | 1 | 2 |  | 0.125 (≈ 0.132 µM) | >8 | 1 | 4 (≈ 4.23 µM) | 2 (≈ 2.11 µM) | 1 | > 256 | 2 | 1 | 0.125 | > 8 |  |  | 8 (≈ 8.45 µM) | 128 | 4 | 
